Results on four compounds are retold here after PMC9061098 (RSC Advances, 2019).

Peptide text beside a SMILES is read from it.

Common to all, as to assay: MIC/MBC microdilution assay
(Broth dilution looks for growth in wells or tubes with falling amounts of substance.)

One assay deals with E. coli ATCC 43827. The class given is cell-based, Escherichia coli. Particulars: n = 2; for Antibacterial activity, MIC: microdilution, 24 h at 37 °C, absorbance 620 nm; for Antibacterial activity, MBC: plated on MHA, overnight 37 °C. In a few lines:
(§1)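 Broth microdilution: 90 µL peptide (200, 100, 50, 25, 12.5 and 6.2 µg mL-1 as added) plus 10 µL inoculum (5 × 10^6 CFU mL-1 as added). Incubation 24 h at 37 °C; growth read as absorbance at 620 nm. For MBC, wells with no visible growth were loop-sampled, spread on MHA and incubated overnight at 37 °C. Run twice (n = 2).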

The next assay has as its system P. aeruginosa ATCC 27853. The assay is classed as cell-based, Pseudomonas aeruginosa. Particulars: n = 2; for Antibacterial activity, MIC: microdilution, 24 h at 37 °C, absorbance 620 nm; for Antibacterial activity, MBC: plated on MHA, overnight 37 °C. In a few lines: as §1
Another assay has as its system E. faecalis ATCC 29212. The assay is classed as cell-based, Enterococcus faecalis. Particulars: n = 2; for Antibacterial activity, MIC: microdilution, 24 h at 37 °C, absorbance 620 nm; for Antibacterial activity, MBC: plated on MHA, overnight 37 °C. The essentials: as §1
In another assay the test system is S. aureus ATCC 25923. The assay is classed as cell-based, Staphylococcus aureus. Particulars: n = 2; for Antibacterial activity, MIC: microdilution, 24 h at 37 °C, absorbance 620 nm; for Antibacterial activity, MBC: plated on MHA, overnight 37 °C. In a few lines: as §1
A further assay deals with E. coli ATCC 11775. The class given is cell-based, Escherichia coli. Particulars: n = 2. The essentials: as §1
The test system of a further assay is E. coli ATCC 25922. The class given is cell-based, Escherichia coli. Particulars: n = 2. In a few lines:
as §1

The mark [1] stands for this setting: microdilution, 24 h at 37 °C, absorbance 620 nm.

Consider `N=C(N)NCCC[C@H](NC(=O)[C@H](Cc1c[nH]c2ccccc12)NC(=O)[C@H](CCC(N)=O)NC(=O)[C@H](Cc1c[nH]c2ccccc12)NC(=O)[C@H](CCCNC(=N)N)NC(=O)[C@@H](N)CCCNC(=N)N)C(N)=O` [LfcinB (20–25)] (H-RRWQWR-NH2), for which the “Antibacterial activity, MIC” value was 102 µM in the assay on E. coli ATCC 43827, 203 µM in the assay on P. aeruginosa ATCC 27853, over 203 µM with E. faecalis ATCC 29212 and 203 µM in the assay on S. aureus ATCC 25923. Moreover, the “Antibacterial activity, MBC” value with E. coli ATCC 43827 was 203 µM; in the assay with P. aeruginosa ATCC 27853, over 203 µM; in the assay on E. faecalis ATCC 29212 it was over 203 µM; in the assay on S. aureus ATCC 25923, over 203 µM.
Take `CSCC[C@H](NC(=O)[C@H](CCCNC(=N)N)NC(=O)[C@H](Cc1c[nH]c2ccccc12)NC(=O)[C@H](CCC(N)=O)NC(=O)[C@H](Cc1c[nH]c2ccccc12)NC(=O)[C@H](CCCNC(=N)N)NC(=O)[C@@H](N)CCCNC(=N)N)C(=O)N[C@@H](CCCCN)C(=O)N[C@@H](CCCCN)C(=O)N[C@@H](CC(C)C)C(=O)NCC(N)=O` [LfcinB (20–30)] (H-RRWQWRMKKLG-NH2): the “Antibacterial activity, MIC” value in the assay on E. coli ATCC 43827 was 65 µM; in the assay with P. aeruginosa ATCC 27853 it was over 130 µM; in the assay with E. faecalis ATCC 29212 it was over 130 µM; with S. aureus ATCC 25923 it was 130 µM. Also, the “Antibacterial activity, MBC” value is 130 µM in the assay with E. coli ATCC 43827, over 130 µM with P. aeruginosa ATCC 27853, over 130 µM in the assay on E. faecalis ATCC 29212 and over 130 µM in the assay on S. aureus ATCC 25923.
Consider `N=C(N)NCCC[C@H](NC(=O)[C@H](Cc1c[nH]c2ccccc12)NC(=O)[C@H](CCC(N)=O)NC(=O)[C@H](Cc1c[nH]c2ccccc12)NC(=O)[C@H](CCCNC(=N)N)NC(=O)[C@H](Cc1c[nH]c2ccccc12)NC(=O)[C@H](CCC(N)=O)NC(=O)[C@H](Cc1c[nH]c2ccccc12)NC(=O)[C@@H](N)CCCNC(=N)N)C(N)=O` [LfcinB (21–25)Pal] (H-RWQWRWQWR-NH2), for which the Antibacterial activity, MIC in the assay on E. coli ATCC 11775 (setting [1]) is 17 µM; in the assay on E. coli ATCC 25922 (setting [1]), 17 µM; with E. coli ATCC 43827, 17 µM; in the assay with P. aeruginosa ATCC 27853, 67 µM; in the assay on E. faecalis ATCC 29212 it was 67 µM; in the assay on S. aureus ATCC 25923 it was 135 µM. The Antibacterial activity, MBC is 17 µM with E. coli ATCC 11775 (plated on MHA, overnight 37 °C); 34 µM in the assay with E. coli ATCC 25922 (plated on MHA, overnight 37 °C); 67 µM in the assay with E. coli ATCC 43827; 135 µM in the assay with P. aeruginosa ATCC 27853; 67 µM with E. faecalis ATCC 29212; over 135 µM in the assay on S. aureus ATCC 25923.
In the case of `CSCC[C@H](NC(=O)[C@H](CCCNC(=N)N)NC(=O)[C@H](Cc1c[nH]c2ccccc12)NC(=O)[C@H](CCC(N)=O)NC(=O)[C@H](Cc1c[nH]c2ccccc12)NC(=O)[C@H](CCCNC(=N)N)NC(=O)[C@H](CCCNC(=N)N)NC(=O)[C@H](C)NC(=O)[C@H](CCCCN)NC(=O)[C@@H](N)Cc1ccccc1)C(=O)N[C@@H](CCCCN)C(=O)N[C@@H](CCCCN)C(=O)N[C@@H](CC(C)C)C(=O)NCC(=O)N[C@@H](C)C(N)=O` [[Ala^19]-LfcinB (17–31)], the Antibacterial activity, MIC in the assay on E. coli ATCC 43827 was 102 µM; in the assay on P. aeruginosa ATCC 27853 it was 102 µM; in the assay with E. faecalis ATCC 29212 it was over 102 µM; in the assay with S. aureus ATCC 25923 it was over 102 µM. For the same compound, the Antibacterial activity, MBC in the assay with E. coli ATCC 43827, with P. aeruginosa ATCC 27853, in the assay with E. faecalis ATCC 29212 and in the assay on S. aureus ATCC 25923 was over 102 µM each time.
